Bioassay records deposited in PubChem BioAssay by several laboratories.
Hits are enriched below; roughly 2.4% of the tested compounds scored in any of these assays.
b-catenin transl = modulators of beta-catenin nuclear translocation, primary screen, imaging, HeLa cells, immunofluorescence, high-content. 190,000 tested, 0.3% active. nuclear translocation activity, % at 5 µM;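 active means nuclear translocation activity above 50% at 5 µM, with a well cell count of 50 or more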;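 further: per-cell ratio of nuclear to cytoplasmic median beta-catenin stain intensity; plate controls were DMSO negative control for no effect and GSK-3 inhibitor IX positive control for full effect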
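Test system: HeLa cells, endogenous beta-catenin; Compound: single 5 µM dose plus 0.02–20 µM confirmation series; Times: compound exposure 24 h at 37°C; Signal: fluorescence imaging of beta-catenin antibody stain plus DAPI; Read-out: % activation, nuclear-to-cytoplasmic median beta-catenin signal ratio per cell.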
MT stabilizer = microtubule stabilizers in HeLa cells, primary screen, imaging, high-content imaging | HeLa tubulin immunostaining HCS, 24 h; share of cells brighter than vehicle mean+2SD | % tubulin-high responders, % at 10 µM | 200,000 tested, 0.83% active;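 active means plate Z-score above 3 for both tubulin-high and condensed-nucleus cell shares, with cell loss under 80%, at 10 µM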;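 further: anti alpha tubulin signal scored within the nucleus-defined area of each cell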
STAT3 activator = IL-6 driven STAT3 reporter potentiators, primary screen, U3A cells, luciferase, luminescence, MLSCN library; 190,000 tested, 0.91% active; AID 871, 2007; IL-6 STAT3-luciferase reporter; 100% = signal with IL-6 EC80 alone; activation (% of control), % at 5.6 µM;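 active means activation above the screen-wide mean of compound activation plus 3 SD, cut at about 130% in these data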;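 further: 0% = background luminescence of wells with medium and substrate only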
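Material: human U3A cells carrying STAT3-luciferase construct. Measured by: reporter luminescence signal. Timing: compound 1 h, then IL-6 6 h at 37 °C.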
STAT3 inh = IL-6 driven STAT3 reporter inhibitors, primary screen, U3A cells, luciferase, luminescence, MLSCN library; IL-6 STAT3-luciferase reporter; host cell line lacks STAT1; inhibition, % at 5.5 µM; 190,000 tested, 0.89% active;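 active means inhibition above the mean inhibition across all screened compounds plus 3 SD, cut at about 44% in these data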;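 further: 0% = DMSO only wells and 100% = 100 µM nifuroxazide control wells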
STAT1 blocker = STAT1 signaling inhibitors, primary screen, cell-based, HTS, luciferase reporter; 200,000 tested, 0.35% active; NIH 3T3 STAT1-luciferase reporter, IFN-gamma, luminescence; inhibition, % at 5.5 µM;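 active means inhibition above a set limit, the mean inhibition across all tested compounds plus 3 SD, cut at about 34% in these data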;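 further: 0% = IFN-gamma with DMSO and 100% = IFN-gamma with 300 µM nifuroxazide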
* = called active by the depositor.

`COc1ccc(C(=O)/C(C#N)=N/Nc2ccccc2[N+](=O)[O-])cc1` gave b-catenin transl 59.1*, MT stabilizer 10.8, STAT3 activator 99.4, STAT3 inh 4.6 and STAT1 blocker -7.2.
For COc1ccc(OCc2cccc(C(=O)O)c2)cc1 the results were b-catenin transl 2.8.
Screening COc1ccc(NC(=O)CN2C(=O)C(c3ccccc3)=NC23CCCCCC3)cc1 returned b-catenin transl -1.1, MT stabilizer 2.8, STAT3 activator 105.8, STAT3 inh -8.5 and STAT1 blocker 6.6.
CC1(C)CC2CC(C)(CN2/C=N/c2sc3c(c2C#N)CC(C)(C)NC3(C)C)C1 (stereo unspecified) was read as b-catenin transl -0.5.
`COc1ccc(C(=O)OCN2C(=O)c3ccccc3C2=O)cc1` gave b-catenin transl -2.3, MT stabilizer 1.3, STAT3 activator 109.7, STAT3 inh -6.4 and STAT1 blocker -1.6.
Screening CCOC(=O)c1cnn(-c2nc(-c3ccc(C)cc3)cs2)c1C(F)(F)F returned b-catenin transl -1.7, MT stabilizer 28.7*, STAT3 activator 91.7, STAT3 inh 17.1 and STAT1 blocker 1.2.
For Cc1ccc(NS(=O)(=O)c2ccccc2)c2c1CC(C)(C)O2 the results were b-catenin transl -1.6, MT stabilizer 26.7*, STAT3 activator 95.5, STAT3 inh 10.9 and STAT1 blocker -4.8.
Screening Cc1ccccc1NS(=O)(=O)c1cc(C(=O)Nc2cccc(N(C)S(C)(=O)=O)c2)ccc1C returned b-catenin transl 0.1, MT stabilizer 2.8, STAT3 activator 96.2, STAT3 inh 9.6 and STAT1 blocker 8.1.
CCC[n+]1cn(/C(C(=S)Nc2cccc(Cl)c2C)=C(/[O-])c2ccc(OC)c(OC)c2)c2ccccc21 was read as b-catenin transl -4.1, MT stabilizer 1.3, STAT3 activator 105.5, STAT3 inh -6.0 and STAT1 blocker 1.1.
Screening CC(O)c1nc2ccccc2n1CCCCOc1ccccc1 (stereo unspecified) returned b-catenin transl -1.2, MT stabilizer 1.4, STAT3 activator 89.6, STAT3 inh 14.4 and STAT1 blocker -3.5.
CC1CCN(S(=O)(=O)c2ccc(S(=O)(=O)N3CCC4(CC3)OCCO4)cc2)CC1 was read as b-catenin transl 0.0, MT stabilizer 1.3, STAT3 activator 87.2, STAT3 inh 15.6 and STAT1 blocker -6.4.
For COC(=O)c1ccc2nc(-c3ccc4c(c3)OCO4)cn2c1 the results were b-catenin transl 0.8, MT stabilizer 3.2, STAT3 activator 25.1, STAT3 inh 89.0* and STAT1 blocker 66.3*.
Cc1ccc(NC(=O)C2CC2C)c(Cl)c1 (stereo unspecified) was read as b-catenin transl -1.6, MT stabilizer 3.4, STAT3 activator 97.3, STAT3 inh 5.7 and STAT1 blocker -9.6.
`CN(C)c1ccc(C(=O)c2ccc(N(C)C)c3ccccc23)cc1` gave b-catenin transl 39.1, MT stabilizer 11.9, STAT3 activator 146.1*, STAT3 inh -52.5 and STAT1 blocker -32.3.
For COC(=O)c1cc2c(=O)n3ccccc3nc2n(C(C)C)c1=N the results were MT stabilizer 3.4, STAT3 activator 136.0*, STAT3 inh -38.6 and STAT1 blocker -4.0.
`Cc1ccc(CNC(=O)CCC2CCCN(Cc3cccc4cccnc34)C2)o1` (stereo unspecified) gave b-catenin transl -0.5, MT stabilizer 3.0, STAT3 activator 119.0, STAT3 inh -8.1 and STAT1 blocker -2.8.
For Nc1ccc(C(=O)OCc2nc3c(ccc4ccccc43)[nH]2)cc1 the results were b-catenin transl -1.3, MT stabilizer 4.1, STAT3 activator 135.6*, STAT3 inh -38.9 and STAT1 blocker -52.8.
`Cc1ccc(C)c(N/C(N)=N/c2nc(C)cc(C)n2)c1` gave b-catenin transl -0.3, MT stabilizer 0.6, STAT3 activator 89.7, STAT3 inh 23.0 and STAT1 blocker 13.7.
For c1ccc(-c2noc(-c3cccc4ccccc34)n2)cc1 the results were b-catenin transl 0.1, MT stabilizer 2.9, STAT3 activator 192.3*, STAT3 inh -100.4 and STAT1 blocker -45.6.
Cc1cc(C(=O)NCCN2CCN(c3cccc(Cl)c3)CC2)n(-c2ccccc2)n1 was read as b-catenin transl 58.7*, MT stabilizer 14.1, STAT3 activator 92.7, STAT3 inh 9.1 and STAT1 blocker 2.7.
Screening O=C(Nc1cccc(F)c1)c1ccc(Cn2cc([N+](=O)[O-])cn2)o1 returned b-catenin transl 0.0, MT stabilizer 5.1, STAT3 activator 89.5, STAT3 inh 14.1 and STAT1 blocker 17.8.
Screening Cc1ccc(NC(=O)CCC(=O)NNC(=O)c2ccccc2Cl)c(C)c1 returned b-catenin transl 2.4, MT stabilizer 6.5, STAT3 activator 96.3, STAT3 inh 4.4 and STAT1 blocker 4.8.
For O=C(NC1CCCCC1)N1CCC(c2nc(-c3ccc(S(=O)(=O)N4CCCC4)cc3)no2)CC1 the results were b-catenin transl 0.9, MT stabilizer 35.1*, STAT3 activator 82.0, STAT3 inh 24.5 and STAT1 blocker 5.8.
Screening Cc1cccc(C(=O)N2CCN(Cc3ccc4c(c3)OCO4)CC2)c1 returned MT stabilizer 1.5, STAT3 activator 109.0, STAT3 inh -6.1 and STAT1 blocker -13.3.
`Cc1cc(C)c(OCC(=O)N/N=C/c2ccc3c(c2)OCO3)c(C)c1` gave b-catenin transl 25.7, MT stabilizer 26.0*, STAT3 activator 96.3, STAT3 inh 3.7 and STAT1 blocker 10.8.
`O=C(NNS(=O)(=O)c1ccc(Br)cc1)c1cccs1` gave b-catenin transl -1.8, MT stabilizer 3.3, STAT3 activator 106.1, STAT3 inh -4.8 and STAT1 blocker 2.4.
`C(=C\c1nnc2c3ccccc3ncn12)/c1ccccc1` gave MT stabilizer 15.3, STAT3 activator 145.0*, STAT3 inh -49.4 and STAT1 blocker -54.0.
`O=[N+]([O-])c1cccc(C(=Nc2ccccc2)NO)c1` gave MT stabilizer 2.8, STAT3 activator 81.8, STAT3 inh 23.4 and STAT1 blocker 4.2.
CCOc1cc(-c2c(C#N)c(N)nc3c2CCCC3C)ccc1O (stereo unspecified) was read as MT stabilizer 22.5*, STAT3 activator 105.8, STAT3 inh -1.5 and STAT1 blocker 9.7.
`O=C(NCc1ccco1)C1CC(c2cccc([N+](=O)[O-])c2)=NO1` (stereo unspecified) gave b-catenin transl 1.1, MT stabilizer 4.2, STAT3 activator 101.0, STAT3 inh 5.8 and STAT1 blocker -1.9.
